Measurements reported in ChEMBL document CHEMBL3407350, “Synthesis and anti-hepatitis B virus activity of C4 amide-substituted isosteviol derivatives” (Bioorg Med Chem, 2015).
In brackets after ≈: the same amount, converted by molar mass. Activity calls are given as the source filed them. No cut-off for these calls is given here.

Legend:
Hepatitis B virus [1] = assay: Antiviral activity against HBV infected in human HepG2(2.2.15) cells assessed as inhibition of surface antigen secretion by EIA; assay type: functional, organism-based
In short: (§1)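 HepG2 2.2.15 cells (HepG2 stably carrying a head-to-tail HBV DNA dimer; MEM, 10% FBS, 37 °C, 5% CO2) treated with compound for 3 days; conditioned medium assayed for secreted HBsAg and HBeAg by enzyme immunoassay; mean and SD, n = 3; IC50 taken as 50% inhibitory concentration.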

[2] = Selectivity index, ratio of TC50 for human HepG2(2.2.15) cells to IC50 for HBV infected in human HepG2(2.2.15) cells assessed as inhibition of surface antigen secretion
In short: (§2)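 Selectivity index computed as TC50 (MTS, HepG2 2.2.15, 3 days) divided by IC50 for HBsAg, HBeAg or virion DNA inhibition in the same cell line.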

[3] = Cytotoxicity against human HepG2(2.2.15) cells; assay type: cell-based; details: read-out: TC50 (the source's name)
In short: (§3)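 Cytotoxicity by MTS: HepG2 2.2.15 cells seeded at 4×10^4 cells/ml for 24 h, exposed to serial dilutions 2.5–160 µg/ml for 3 days; four replicates, viability expressed relative to untreated control; TC50 as 50% cytotoxic concentration.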

Hepatitis B virus [4] = assay: Antiviral activity against HBV infected in human HepG2(2.2.15) cells assessed as inhibition of e antigen secretion by EIA; assay type: functional, organism-based; in short: as §1
[5] = Selectivity index, ratio of TC50 for human HepG2(2.2.15) cells to IC50 for HBV infected in human HepG2(2.2.15) cells assessed as inhibition of e antigen secretion; in short: as §2
Hepatitis B virus [6] = assay: Antiviral activity against HBV infected in human HepG2(2.2.15) cells assessed as inhibition of viral DNA replication; assay type: functional, organism-based
In short: (§4)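 Secreted virion DNA from HepG2 2.2.15 cells after 3 days of compound treatment; HBV DNA isolated from conditioned medium and quantified by SYBR Green real-time PCR (45 cycles, 95 °C 15 s / 58 °C 1 min); mean and SD, n = 3; IC50 as 50% inhibitory concentration.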

[7] = Selectivity index, ratio of TC50 for human HepG2(2.2.15) cells to IC50 for HBV infected in human HepG2(2.2.15) cells assessed as inhibition of viral DNA replication; in short: as §2
[8] = Cytotoxicity against human HepG2(2.2.15) cells at >20 ug/ml after 3 days by MTS assay; assay type: cell-based; details: hepg2 2.2.15, 72 h; in short: as §3
[9] = Cytotoxicity against HBV-transfected human HuH7 cells up to 160 ug/ml after 3 days by MTS assay; assay type: cell-based; details: huh-7, 72 h
In short: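 Huh7 cells (DMEM, 10% FBS) transfected with HBV plasmid, seeded at 4×10^4 cells/ml for 24 h, treated with 2.5–160 µg/ml serial dilutions for 3 days; viability by MTS read-out, four replicates, relative to untreated control.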

Hepatitis B virus [10] = assay: Antiviral activity against HBV infected in human HepG2(2.2.15) cells assessed as inhibition of surface antigen secretion after 3 days by EIA; assay type: functional, organism-based; in short: as §1
Hepatitis B virus [11] = assay: Antiviral activity against HBV infected in human HepG2(2.2.15) cells assessed as inhibition of e antigen secretion after 3 days by EIA; assay type: functional, organism-based; in short: as §1
Hepatitis B virus [12] = assay: Antiviral activity against HBV infected in human HepG2(2.2.15) cells assessed as inhibition of viral DNA replication by RT-PCR analysis; assay type: functional, organism-based; in short: as §4
Hepatitis B virus [13] = assay: Antiviral activity against HBV transfected in human HuH7 cells assessed as reduction in precore/pregenomic RNA level at 1 to 10 ug/ml after 2 days by Northern blot analysis; assay type: functional, organism-based; details: Huh-7
In short: (§5)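 pHBV1.2-transfected Huh7 (cotransfected pCMV-β for efficiency) treated 1, 5, 10 µg/ml for 2 days; 5 µg total RNA on 1.0% agarose, Northern blot with whole HBV genome probe; GAPDH RNA loading control, β-gal for transfection efficiency.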

Hepatitis B virus [14] = assay: Antiviral activity against HBV transfected in human HuH7 cells assessed as reduction in major S/preS RNA level at 1 to 10 ug/ml after 2 days by Northern blot analysis; assay type: functional, organism-based; details: Huh-7; in short: as §5
Hepatitis B virus [15] = assay: Antiviral activity against HBV transfected in human HuH7 cells assessed as reduction in LHBsAg protein expression at 1 to 10 ug/ml after 2 days by immunoblot analysis relative to vehicle-treated control; assay type: functional, organism-based; details: Huh-7
In short: (§6)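 Huh7 transfected with pHBV1.2 (Lipofectamine 2000, 2 days), then treated 1, 5, 10 µg/ml for 2 days; whole-cell RIPA lysates, 25 µg protein per lane SDS-PAGE, PVDF immunoblot for LHBsAg, SHBsAg, HBcAg with ECL detection; α-tubulin loading control; compared with vehicle.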

Hepatitis B virus [16] = assay: Antiviral activity against HBV transfected in human HuH7 cells assessed as reduction in SHBsAg protein expression at 1 to 10 ug/ml after 2 days by immunoblot analysis relative to vehicle-treated control; assay type: functional, organism-based; details: Huh-7; in short: as §6
Hepatitis B virus [17] = assay: Antiviral activity against HBV transfected in human HuH7 cells assessed as reduction in HBcAg protein expression at 1 to 10 ug/ml after 2 days by immunoblot analysis relative to vehicle-treated control; assay type: functional, organism-based; details: Huh-7; in short: as §6
Hepatitis B virus [18] = assay: Antiviral activity against HBV transfected in human HuH7 cells assessed as reduction in viral DNA replication after 2 days by Southern blot analysis; assay type: functional, organism-based; details: Huh-7
In short: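 Intracellular encapsidated HBV DNA from core particles of pHBV1.2-transfected Huh7 cells treated 2 days; 1.0% agarose, Southern blot with DIG-labeled full-length HBV probe; lamivudine-treated cells as comparison.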

Hepatitis B virus [19] = assay: Reduction of S promoter activity in HBV infected in human HuH7 cells transfected with pS-Luc at 10 ug/ml after 24 hrs by luciferase reporter gene assay; assay type: functional, organism-based; details: Huh-7
In short: (§7)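 Huh7 seeded in 24-well plates 24 h, cotransfected with viral promoter-luciferase construct (Core, S, preS or X; 1 µg/well) plus pHBV1.2 and pRL-SV40 (0.02 µg/well) in serum-free DMEM 24 h; then 2% FBS medium ± 10 µg/ml; firefly normalized to Renilla; n = 3.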

Hepatitis B virus [20] = assay: Reduction of preS promoter activity in HBV infected in human HuH7 cells transfected with pPreS-Luc at 10 ug/ml after 24 hrs by luciferase reporter gene assay; assay type: functional, organism-based; details: Huh-7; in short: as §7
Hepatitis B virus [21] = assay: Inhibition of Core promoter activity in HBV infected in human HuH7 cells transfected with pCore-Luc at 10 ug/ml after 24 hrs by luciferase reporter gene assay; assay type: functional, organism-based; details: Huh-7; in short: as §7
Hepatitis B virus [22] = assay: Inhibition of NF-kappaB promoter activity in HBV infected in human HuH7 cells transfected with pNF-kappaB-Luc at 10 ug/ml after 24 hrs by luciferase reporter gene assay; assay type: functional, organism-based; details: Huh-7
In short: (§8)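 Huh7 in 24-well plates transfected with pAP1-, pAP2-, pNF-κB- or pISRE-Luc plus pRL-SV40 for 24 h, then treated ± 10 µg/ml; dual-luciferase read-out normalized to Renilla; mean and SD, n = 3.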

Hepatitis B virus [23] = assay: Inhibition of AP-2 promoter activity in HBV infected in human HuH7 cells transfected with pAP2-Luc at 10 ug/ml after 24 hrs by luciferase reporter gene assay; assay type: functional, organism-based; details: Huh-7; in short: as §8
Hepatitis B virus [24] = assay: Inhibition of ISRE promoter activity in HBV infected in human HuH7 cells transfected with pISRE-Luc at 10 ug/ml after 24 hrs by luciferase reporter gene assay; assay type: functional, organism-based; details: Huh-7; in short: as §8
Hepatitis B virus [25] = assay: Upregulation of AP-1 promoter activity in HBV infected in human HuH7 cells transfected with pAP1-Luc at 10 ug/ml after 24 hrs by luciferase reporter gene assay; assay type: functional, organism-based; details: Huh-7; in short: as §8
Huh-7 [26] = assay: Inhibition of nuclear p65/p50 NF-kappaB protein expression in human HuH7 cells transfected with pHBV1.2 at 1 to 10 ug/ml after 2 days by Western blotting analysis; assay type: functional, cell-based
In short: (§9)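 Huh7 transfected with pHBV1.2 for 2 days, treated 1, 5, 10 µg/ml for 2 further days; nuclear and cytoplasmic fractions by NE-PER; 25 µg protein immunoblotted for p65, p50, phospho-p65 (nuclear, PCNA control) and IκBα (cytoplasmic); three experiments.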

Huh-7 [27] = assay: Reduction of phosphorylated p65 NF-kappaB level in human HuH7 cells transfected with pHBV1.2 at 1 to 10 ug/ml after 2 days by Western blotting analysis; assay type: functional, cell-based; in short: as §9
[28] = Upregulation of cytoplasmic IkappaBalpha level in human HuH7 cells transfected with pHBV1.2 at 1 to 10 ug/ml after 2 days by Western blotting analysis; assay type: functional, cell-based; details: Huh-7; in short: as §9
Huh-7 [29] = assay: Reduction in NF-kappaB binding to consensus DNA-binding sequence in human HuH7 cells transfected with pHBV1.2 by ESMA analysis; assay type: functional, cell-based
Huh-7 [30] = assay: Antiviral activity against HBV infected in human HuH7 cells transfected with pHBV1.2/p65 expression plasmid at 10 ug/ml after 2 days by RT-PCR analysis; assay type: functional, cell-based
In short: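 Huh7 cells cotransfected with pHBV1.2 plus 0.5 or 2.5 µg pCMV-p65 (or empty vector) for 2 days, then exposed to 10 µg/ml for 2 more days; secreted viral particle DNA quantified by real-time PCR; n = 3.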

## CCC(=O)N[C@]1(C)CCC[C@@]2(C)[C@@H]3CC[C@@]4(C)C[C@]3(CC[C@@H]21)CC4=O
Hepatitis B virus [1]
  IC50: 32.5 µg/mL (≈ 93.9 µM)
[2]
  Selectivity Index: 2.7
[3]
  CC50: 87.5 µg/mL (≈ 253 µM)

## C[C@@]12CC[C@@H]3[C@@](CC[C@H]4[C@@]3(C)CCC[C@@]4(C)NC(=O)c3ccc(Cl)cc3)(CC1=O)C2
Hepatitis B virus [1]
  IC50: 20.8 µg/mL (≈ 48.7 µM)
[2]
  Selectivity Index: 1.04
[3]
  CC50: 21.6 µg/mL (≈ 50.6 µM)

## C[C@@]12CC[C@@H]3[C@@](CC[C@H]4[C@@]3(C)CCC[C@@]4(C)NC(=O)c3ccccc3)(CC1=O)C2
Hepatitis B virus [1]
  IC50: 35.6 µg/mL (≈ 90.6 µM)
[2]
  Selectivity Index: 1.36
[3]
  CC50: 48.5 µg/mL (≈ 123 µM)

## Cc1ccc(C(=O)N[C@]2(C)CCC[C@@]3(C)[C@@H]4CC[C@@]5(C)C[C@]4(CC[C@@H]32)CC5=O)cc1
[3]
  CC50: 18.9 µg/mL (≈ 46.5 µM)

## C[C@@]12CC[C@@H]3[C@@](CC[C@H]4[C@@]3(C)CCC[C@@]4(C)NC(=O)c3ccc(C#N)cc3)(CC1=O)C2
Hepatitis B virus [1]
  IC50: 8.45 µg/mL (≈ 20.2 µM)
[2]
  Selectivity Index: 1.28
[3]
  CC50: 10.8 µg/mL (≈ 25.8 µM)

## CCCC(=O)N[C@]1(C)CCC[C@@]2(C)[C@@H]3CC[C@@]4(C)C[C@]3(CC[C@@H]21)CC4=O
Hepatitis B virus [1]
  IC50: 10.4 µg/mL (≈ 28.8 µM)
[2]
  Selectivity Index: 6.34
[3]
  CC50: 65.7 µg/mL (≈ 183 µM)
Hepatitis B virus [4]
  IC50: 11.2 µg/mL (≈ 31 µM)
[5]
  Selectivity Index: 5.89
Hepatitis B virus [6]
  IC50: 5.76 µg/mL (≈ 16 µM)
[7]
  Selectivity Index: 11.41
[8]
  Activity: Toxic
[9]
  Activity: Non-toxic
Hepatitis B virus [10]
  inhibition: Dose-dependent effect
Hepatitis B virus [11]
  inhibition: Dose-dependent effect
Hepatitis B virus [12]
  inhibition: Dose-dependent effect
Hepatitis B virus [13]
  Activity: Active
Hepatitis B virus [14]
  Activity: Active
Hepatitis B virus [15]
  Activity: Active
Hepatitis B virus [16]
  Activity: Active
Hepatitis B virus [17]
  Activity: Active
Hepatitis B virus [18]
  Activity: Dose-dependent effect
Hepatitis B virus [19]
  Activity: Active
Hepatitis B virus [20]
  Activity: Active
Hepatitis B virus [21]
  inhibition: inactive
Hepatitis B virus [22]
  inhibition: Active
Hepatitis B virus [23]
  inhibition: inactive
Hepatitis B virus [24]
  inhibition: inactive
Hepatitis B virus [25]
  Activity: Active
Huh-7 [26]
  inhibition: Active
Huh-7 [27]
  Activity: Active
[28]
  Activity: Active
Huh-7 [29]
  Activity: Dose-dependent effect
Huh-7 [30]
  Activity: inactive

## Nc1ccn([C@@H]2CS[C@H](CO)O2)c(=O)n1 [LAMIVUDINE]
Hepatitis B virus [1]
  IC50: 49.1 µg/mL (≈ 214 µM)
[2]
  Selectivity Index: 4.17
[3]
  CC50: 205 µg/mL (≈ 894 µM)
Hepatitis B virus [6]
  IC50: 41 µg/mL (≈ 179 µM)
[7]
  Selectivity Index: 5
